Data on five molecules can be found in publication PMC9447421 (FASEB BioAdvances, 2022).

Where a name gives a salt, the structure may show the parent alone.

The target of assay [1] is T1, A. mexicanus T2R4 (Astyanax mexicanus, UniProt A0A3B1ICP8).
T1 sequence (A0A3B1ICP8 2-338): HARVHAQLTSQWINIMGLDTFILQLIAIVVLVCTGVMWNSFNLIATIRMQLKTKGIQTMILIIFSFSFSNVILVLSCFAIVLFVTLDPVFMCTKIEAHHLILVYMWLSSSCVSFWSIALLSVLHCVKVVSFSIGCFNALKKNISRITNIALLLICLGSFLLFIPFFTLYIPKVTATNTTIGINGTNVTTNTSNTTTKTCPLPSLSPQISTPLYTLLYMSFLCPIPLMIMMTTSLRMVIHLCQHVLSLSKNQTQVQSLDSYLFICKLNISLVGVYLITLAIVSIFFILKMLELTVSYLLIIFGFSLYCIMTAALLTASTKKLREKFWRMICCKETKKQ
The assay is described as follows: Calcium mobilization assay, HEK293T cells stably expressing T2R4. The class given is cell-based.

The subject of assay [2] is hT2R4. As to conditions: human T2R4; cited from earlier work.
Assay [3] has as its system canonical Gβγ‐PLC signaling pathway activated by T2Rs (T2R1). The class given is cell-based, Astyanax mexicanus. As to conditions: T2R1 cells; blocker 10 μM, 30 min pretreatment; brine shrimp 5 mg/ml. The procedure, abridged:
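HEK293T cells stably expressing FLAG-tagged fish T2R1, selected in hygromycin (200 μg/ml). Brine shrimp (300 mg ground food per 10 ml) and blockers prepared in assay buffer (1X HBSS, 20 mM HEPES). Cells loaded with Fluo-4 NW, 35 min at 37°C then 35 min at room temperature. Compounds added robotically on a FlexStation 3. Signal baseline-subtracted against parental HEK293T cells and reported as ΔRFU.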

For assay [4], the system named is hT2R1. The note with it: human T2R1; cited from earlier work.
For assay [5], the system named is hT2R4. The note with it: human T2R4; cited from earlier work. The source holds these as a separate data set.

As for `COc1ccc2c(c1)[C@]13CCCC[C@@H]1[C@H](C2)N(C)CC3` [DXM, dextromethorphan], the half-maximal effective concentration (EC50) in assay [1] turned out to be 1.43 mM. Besides, the “Activation of hT2R4” value in assay [2] is reported as “does not activate”. On to `COc1ccc2c(c1)CC[C@@H]1[C@@H]2CC[C@]2(C)[C@@H](NCCCCCCN3C(=O)C=CC3=O)CC[C@@H]12` [U73122], for which the “Effect of pretreatment on brine shrimp-induced calcium mobilization” value in assay [3] was “significant decrease in calcium mobilization”. For `COc1ccc2c(c1)CC[C@@H]1[C@@H]2CC[C@]2(C)[C@@H](NCCCCCCN3C(=O)CCC3=O)CC[C@@H]12` [U73343], in assay [3], the “Effect of pretreatment on brine shrimp-induced calcium mobilization” value was “no significant differences”.

`O=C1OC2(c3ccccc31)c1ccc(O)c(O)c1Oc1c2ccc(O)c1O` [gallein, Gallein]: the “Effect of pretreatment on brine shrimp-induced calcium mobilization” value in assay [3] is reported as “significant decrease in calcium mobilization”. As for `C=C[C@H]1C[N@@]2CC[C@H]1C[C@H]2[C@H](O)c1ccnc2ccc(OC)cc12` [quinine, quinine hydrochloride], the “Activation of hT2R1” value in assay [4] is given as “does not activate”. The “Effect on hT2R4 expression (pharmacological chaperone)” value in assay [5] is reported as “acts intracellularly to enhance hT2R4 expression”.
